Measurements from the array DNA melting data of Ke et al. (doi:10.1101/2024.01.08.574731).

Legend:
[1] = folding enthalpy; higher = less favourable; fluorescence melt of hairpins on a sequencing array, two-state fit; settings: sodium 0.088 M
Outline: (§1)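 On a sequenced MiSeq flow cell, library hairpins with annealed Cy3 and quencher oligos were imaged for Cy3 fluorescence in 2.5 °C steps up to 60 °C, in 50 mM Na-HEPES pH 8.0, 25 mM NaCl. Normalisation used pre-quench Cy3 and control constructs. Bootstrapped two-state fits gave melting temperature and folding enthalpy, combined by inverse variance across four replicates and with fitted temperatures raised by 9.35 °C to match UV melts.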

[2] = melting temperature; fluorescence melt of hairpins on a sequencing array, two-state fit, raised by 9.35 °C to match UV melts; settings: sodium 0.088 M
Outline: as §1

Sequence | folding enthalpy [1] | Tm [2]
GAATACGAAAGTATGTTC ((((((....)))..))) | -59.5 kJ/mol | 32.3 °C
GTTCGTGAAAACGAAC ((((((....)))))) | -134 kJ/mol | 61.9 °C
GATACCCGAAAGGGAATC (((.(((....))).))) | -99.9 kJ/mol | 48 °C
GCATCGCGAAAGCGTGC (((.(((....)))))) | -82.5 kJ/mol | 63.8 °C
GATCCAGTCGTGGATC ((((((....)))))) | -150 kJ/mol | 52.8 °C
GTCTGTGGAAACATAGAC ((((.((....)).)))) | -130 kJ/mol | 44.5 °C
GATCACTCGAGTGATC ((((((....)))))) | -167 kJ/mol | 59.4 °C
GATCTCGTAGGAGATC ((((((....)))))) | -142 kJ/mol | 56.6 °C
GAGTTGCGAAAGCACCTC (((.(((....))).))) | -110 kJ/mol | 47 °C
GCCTACGGAAACGTGGGC (((.(((....))).))) | -164 kJ/mol | 58.6 °C
GCCGGAGGAAACTTCGGC ((((.((....)).)))) | -161 kJ/mol | 56.3 °C
GATCAATCATTTGATC ((((((....)))))) | -156 kJ/mol | 45.5 °C
GTATCGGGAAACCAATAC ((((.((....)).)))) | -103 kJ/mol | 30.3 °C
CGCGGACAATCCGCG ((((((...)))))) | -110 kJ/mol | 67.7 °C
GTGAGACGAAAGTCACAC (((.(((....))).))) | -131 kJ/mol | 55.4 °C
GCAATGCGAAAGCCTAGC ((.(.((....)).).)) | -47 kJ/mol | 26.8 °C
GATCCCGGTGGGGATC ((((((....)))))) | -168 kJ/mol | 59.3 °C
GTGGACCGAAAGGTACAC (((.(((....))).))) | -127 kJ/mol | 67 °C
GATGACGAAAGTCATATC ((((((....)))..))) | -58.5 kJ/mol | 50 °C
GCATAGCGAAAGCTAAGC ((.((((....)))).)) | -67.8 kJ/mol | 51.2 °C
GTACCTCGAAAGAGTTAC (((.(((....))).))) | -117 kJ/mol | 35.3 °C
GATCCCAGGGGGGATC ((((((....)))))) | -135 kJ/mol | 59.2 °C
GCTTCGCGAAAGCAAAGC ((((.((....)).)))) | -99.6 kJ/mol | 57.3 °C

Sequence | folding enthalpy [1] | Tm [2]
GACGCACGAAAGTGGGTC (((.(((....))).))) | -148 kJ/mol | 63.9 °C
GATCGTCGGGACGATC ((((((....)))))) | -173 kJ/mol | 61.7 °C
GATCTCCCAGAGATC ((((((...)))))) | -167 kJ/mol | 53.5 °C
GGATACGGAAACGTGTCC (((.(((....))).))) | -193 kJ/mol | 52.7 °C
GCGAGAACGAAAGTTCGC (((..(((....)))))) | -62.7 kJ/mol | 55.4 °C
GATCACGAAAGTGCGATC ((((((....)))..))) | -68.4 kJ/mol | 29.5 °C
CGGCAGCGGAAACGCCCG (((..(((....)))))) | -90.7 kJ/mol | 47 °C
GACATGCGAAAGCAGGTC (((.(((....))).))) | -125 kJ/mol | 65.7 °C
GATCTAAGCCTAGATC ((((((....)))))) | -134 kJ/mol | 39.1 °C
GGGGATGGAAACGTCCCC (((((.(....).))))) | -205 kJ/mol | 56.1 °C
GATCGCAATTGCGATC ((((((....)))))) | -130 kJ/mol | 67.8 °C
GCTGACCGAAAGGTAGC (((.(((....)))))) | -107 kJ/mol | 51.7 °C
GCGTAGCGAAAGCGGCGC (((..((....))..))) | -93.7 kJ/mol | 69.1 °C
GCCAAGCGAAAGCGTCGC ((.(.((....)).).)) | -53.8 kJ/mol | 45.5 °C
GATCGTAATTACGATC ((((((....)))))) | -151 kJ/mol | 56.3 °C
GCACTTGGAAACAAGTAC (.(((((....))))).) | -80.8 kJ/mol | 37.9 °C
GCCGGGGGAAACCCTGGC (((.(((....))).))) | -171 kJ/mol | 65.4 °C
CGATCCGGAAACGGGTCG (((.(((....))).))) | -162 kJ/mol | 57.2 °C
GAACCCGAAAGGGTGTTC ((((((....)))..))) | -48.5 kJ/mol | 47.8 °C
GCCAAGCGAAAGCATAGC ((.(.((....)).).)) | -54.1 kJ/mol | 30.7 °C
GGGAGCGAAAGCTTCCCC ((((((....)))..))) | -54.1 kJ/mol | 61 °C
GCCCAAGGAAACCTGGGC (((((.(....).))))) | -183 kJ/mol | 54.1 °C
GACAACGCGAAAGCGGTC (((..(((....)))))) | -57.2 kJ/mol | 44.9 °C

Sequence | folding enthalpy [1] | Tm [2]
GACAAGCGAAAGCTGTC (((.(((....)))))) | -96.6 kJ/mol | 56 °C
GTTTGAGGAAACTTAAAC ((((.((....)).)))) | -76.8 kJ/mol | 36.9 °C
GCGGAGAACCGC ((((....)))) | -95.1 kJ/mol | 51.1 °C
GACCGCGAAAGCGACGTC ((((((....)))..))) | -55.2 kJ/mol | 45.8 °C
GGGATCGAAAGATACCCC ((((((....)))..))) | -75.6 kJ/mol | 51.6 °C
GGCAGTGGAAACACTACC ((.((((....)))).)) | -124 kJ/mol | 43.4 °C
GGGATTGGAAACAATCCC (((((((....))))))) | -175 kJ/mol | 60.5 °C
GCATCGCGAAAGCCACGC ((.(.((....)).).)) | -42.7 kJ/mol | 26.5 °C
GTCATGCGAAAGCAAGAC (((.(((....))).))) | -124 kJ/mol | 52.4 °C
GATCCTCTCCAGGATC ((((((....)))))) | -152 kJ/mol | 50.8 °C
GCATACGAAAGTAGGTGC ((((((....)))..))) | -113 kJ/mol | 40.4 °C
GTGACGTCGAAAGACCAC (((..(((....)))))) | -57 kJ/mol | 40.3 °C
GACTGCGAAAGCATAGTC ((((((....)))..))) | -81.3 kJ/mol | 46.9 °C
GATCTATACGTAGATC ((((((....)))))) | -168 kJ/mol | 45.3 °C
GTCAACGGAAACGCTGAC ((((.((....)).)))) | -150 kJ/mol | 46.4 °C
GATCTTGGAAAAGATC ((((((....)))))) | -138 kJ/mol | 49 °C
GATCTGAAACCAGATC ((((((....)))))) | -124 kJ/mol | 43 °C
GAGAGTGGAAACACTCCC (.(((((....))))).) | -57.4 kJ/mol | 38.1 °C
GCTACGGGAAACCGTAGC (((((((....))))))) | -159 kJ/mol | 68.8 °C
GACACTGGAAACGGTGTC (((((.(....).))))) | -162 kJ/mol | 52.9 °C
GCCTGGCGAAAGCGTGGC (((..((....))..))) | -102 kJ/mol | 58.9 °C
GCGGTGCGAAAGCCTCGC (((..((....))..))) | -93.1 kJ/mol | 59.1 °C
GCGAGCGAAAGCTACGC ((((((....))).))) | -75.1 kJ/mol | 62.6 °C
